Measured values from ChEMBL document CHEMBL4342497, “Design, Synthesis, and Conformation-Activity Study of Unnatural Bridged Bicyclic Depsipeptides as Highly Potent Hypoxia Inducible Factor-1 Inhibitors and Antitumor Agents” (J Med Chem, 2020).
pIC50: −log10 of the molar value.

Key:
[1] = test system: MCF7; experiment: Cytotoxicity against human MCF7 cells assessed as reduction in cell viability incubated for 24 hrs by MTT assay; format: functional, cell-based; conditions: MCF7, 24 h
Method in brief: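 MCF-7 cells seeded at 8.0×10^3 per well and treated with compound for 24 h. MTT 0.5 mg/mL added for 4 h at 37 °C after medium exchange, then DMSO lysis and absorbance at 570 nm. IC50 as mean ± SD, n = 3.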

[2] = test system: HT-29; experiment: Cytotoxicity against human HT-29 cells assessed as reduction in cell viability incubated for 72 hrs by MTT assay; format: functional, cell-based; conditions: HT-29, 72 h
Method in brief: (§1)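 Cells seeded overnight at 3.0×10^3 (A549), 5.0×10^3 (HT29) or 4.0×10^3 (MCF-7, MDA-MB-231) per well, then exposed to compound for 72 h. Medium replaced, MTT 0.5 mg/mL added for 4 h at 37 °C, cells lysed in DMSO, absorbance read at 570 nm. IC50 as mean ± SD, n = 3. Final DMSO below 1.0%.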

[3] = test system: MCF7; experiment: Cytotoxicity against human MCF7 cells assessed as reduction in cell viability incubated for 72 hrs by MTT assay; format: functional, cell-based; conditions: MCF7, 72 h; method in brief: as §1
[4] = test system: MDA-MB-231; experiment: Cytotoxicity against human MDA-MB-231 cells assessed as reduction in cell viability incubated for 72 hrs by MTT assay; format: functional, cell-based; conditions: MDA-MB-231, 72 h; method in brief: as §1
[5] = test system: A549; experiment: Cytotoxicity against human A549 cells assessed as reduction in cell viability incubated for 72 hrs by MTT assay; format: functional, cell-based; conditions: A549, 72 h; method in brief: as §1
[6] = Retardation factor of the compound
[7] = Inhibition of HIF1 (unknown origin) expressed in HEK293 cells assessed as reduction in hypoxia-induced HIF1 activation pre-incubated for 1 hrs before hypoxia exposure for 24 hrs by luciferase reporter gene assay; format: cell-based; conditions: Homo sapiens
Method in brief: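 HEK293 cells stably carrying HRE reporter plasmid p2.1, seeded at 8.0×10^4 per well and grown 24 h in normoxia. Medium changed to fresh medium with 0.25% DMSO and a range of compound concentrations for 1 h, then 24 h at 1% O2 or normoxia. Luciferase activity normalised to protein content. IC50 as mean ± SD, n = 3.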

[8] = Binding affinity to synthetic d(ACGTAGAACGT) dsDNA assessed as melting temperature at 2.5 uM by SYBR green I dye dependent differential scanning fluorimetry based thermal denaturation method (reference value: 44.2 +/- 1.0 degC)
[9] = Binding affinity to synthetic 5'-FAM-CCCTACGTATATGAAAATATACGTAGGG-BHQ1-3' dsDNA assessed as melting temperature at 2.5 uM by SYBR green I dye dependent differential scanning fluorimetry based thermal denaturation method (reference value: 70.7 +/- 0.0 degC)
[10] = test system: MCF7; experiment: Inhibition of hypoxia-induced HIF1 protein expression in human MCF7 cells incubated for 16 hrs by Western blot analysis; format: functional, cell-based
Method in brief: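 MCF-7 cells (2.5×10^6 per 100 mm dish) exposed to several compound concentrations for 16 h under 20% or 1% O2. Lysates run on 8% SDS-PAGE and blotted to nitrocellulose. Blocked in 5% milk, probed with anti-HIF-1α (1:1000) and β-actin (1:3000), then HRP secondary. Detected by chemiluminescence.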

Row | SMILES | pIC50 [1] | pIC50 [2] | pIC50 [3] | pIC50 [4] | pIC50 [5] | Rm [6] | pIC50 [7] | Tm [8] | Tm [9] | inhibition [10]
1 | CC(C)[C@H]1C(=O)OC[C@@H](NC(=O)c2cnc3ccccc3n2)C(=O)N[C@@H](C)C(=O)N(C)[C@H]2CCCC[C@@H](C(=O)N1C)N(C)C(=O)[C@H](C)NC(=O)[C@H](NC(=O)c1cnc3ccccc3n1)COC(=O)[C@H](C(C)C)N(C)C2=O | 6.91 | 7.24 | 7.63 | 7.60 | 7.14 | 0.32 | 8.20 |  |  | 
2 | CC(C)[C@H]1C(=O)OC[C@@H](NC(=O)c2cnc3ccccc3n2)C(=O)N[C@@H](C)C(=O)N(C)[C@@H](CS)C(=O)N(C)[C@@H](C(C)C)C(=O)OC[C@@H](NC(=O)c2cnc3ccccc3n2)C(=O)N[C@@H](C)C(=O)N(C)[C@@H](CS)C(=O)N1C | 5.57 |  |  |  |  | 0.28 | 7.49 |  |  | 
3 | CC(C)[C@H]1C(=O)OC[C@@H](NC(=O)c2cnc3ccccc3n2)C(=O)N[C@@H](C)C(=O)N(C)[C@H]2CSC(C)(C)SC[C@@H](C(=O)N1C)N(C)C(=O)[C@H](C)NC(=O)[C@H](NC(=O)c1cnc3ccccc3n1)COC(=O)[C@H](C(C)C)N(C)C2=O | 5.23 |  |  |  |  | 0.31 | 7.60 |  |  | 
4 | CC(C)[C@H]1C(=O)OC[C@@H](NC(=O)c2cnc3ccccc3n2)C(=O)N[C@@H](C)C(=O)N(C)[C@H]2C/C=C\C[C@@H](C(=O)N1C)N(C)C(=O)[C@H](C)NC(=O)[C@H](NC(=O)c1cnc3ccccc3n1)COC(=O)[C@H](C(C)C)N(C)C2=O | 7.87 | 8.21 | 8.54 | 8.49 | 8.28 | 0.25 | 9.00 | 52.5 °C | 81.3 °C | Dose-dependent effect
5 | CC(C)[C@H]1C(=O)OC[C@@H](NC(=O)c2cnc3ccccc3n2)C(=O)N[C@@H](C)C(=O)N(C)[C@H]2CSSC[C@@H](C(=O)N1C)N(C)C(=O)[C@H](C)NC(=O)[C@H](NC(=O)c1cnc3ccccc3n1)COC(=O)[C@@H](C(C)C)N(C)C2=O | 4.61 |  |  |  |  | 0.24 | 5.70 |  |  | 
6 | CC(=O)SC[C@H]1C(=O)N(C)[C@@H](C(C)C)C(=O)OC[C@@H](NC(=O)c2cnc3ccccc3n2)C(=O)N[C@@H](C)C(=O)N(C)[C@@H](CSC(C)=O)C(=O)N(C)[C@@H](C(C)C)C(=O)OC[C@@H](NC(=O)c2cnc3ccccc3n2)C(=O)N[C@@H](C)C(=O)N1C | 5.06 |  |  |  |  | 0.23 | 6.63 |  |  | 
7 | CC(C)[C@H]1C(=O)OC[C@@H](NC(=O)c2cnc3ccccc3n2)C(=O)N[C@@H](C)C(=O)N(C)[C@H]2C[Se]C[C@@H](C(=O)N1C)N(C)C(=O)[C@H](C)NC(=O)[C@H](NC(=O)c1cnc3ccccc3n1)COC(=O)[C@H](C(C)C)N(C)C2=O |  | 7.93 | 8.15 | 8.17 | 7.84 | 0.2 | 8.70 |  |  | Dose-dependent effect
8 | CC(C)[C@@H]1C(=O)OC[C@@H](NC(=O)c2cnc3ccccc3n2)C(=O)N[C@@H](C)C(=O)N(C)[C@H]2CSSC[C@@H](C(=O)N1C)N(C)C(=O)[C@H](C)NC(=O)[C@H](NC(=O)c1cnc3ccccc3n1)COC(=O)[C@@H](C(C)C)N(C)C2=O | 5.21 |  |  |  |  | 0.25 | 6.23 |  |  | 
9 | CC(=O)N[C@@H]1COC(=O)[C@H](C(C)C)N(C)C(=O)[C@@H]2CSSC[C@@H](C(=O)N(C)[C@@H](C(C)C)C(=O)OC[C@@H](NC(C)=O)C(=O)N[C@@H](C)C(=O)N2C)N(C)C(=O)[C@H](C)NC1=O | 4.81 |  |  |  |  | -0.3 | < 4.00 |  |  | 
